Test results from ChEMBL document CHEMBL1154734, “Small-sized human immunodeficiency virus type-1 protease inhibitors containing allophenylnorstatine to explore the S2' pocket” (J Med Chem, 2009).
≈ marks a conversion by molar mass, not a printed value.

Legend:
[1] = target: Protease (Human immunodeficiency virus 1) (UniProt Q9YQ12); test: Inhibition of HIV1 recombinant protease at 50 nM after 15 mins by fluorescence assay
In short: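 Recombinant HIV-1 protease was assayed in MES–NaOH pH 5.5 with DTT, EDTA and NaCl, with inhibitor at 50 nM final (500 nM DMSO stock). The substrate was H-Lys-Ala-Arg-Val-Tyr-Phe(p-NO2)-Glu-Ala-Nle-NH2, and the reaction ran 15 min at 37 °C. It was stopped with 1 N HCl. The N-terminal fragment was quantified by RP-HPLC with fluorescence at ex 275/em 305 nm.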

[2] = tested on: Human immunodeficiency virus 1; test: Ratio of EC50 for HIV1 3B infected in human MT4 cells in presence of 50% human serum to EC50 for HIV1 3B infected in human MT4 cells in absence of human serum; type: functional
[3] = tested on: Human immunodeficiency virus 1; test: Antiviral activity against HIV1 3B infected in human MT4 cells assessed as inhibition of virus-induced cytopathic effect after 5 days by MTT assay in absence of human serum; type: functional, organism-based; details: Human immunodeficiency virus 1, 3B, MT4, 120 h
In short: (§1)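 HIV-1 (IIIB or pNL4-3) inoculated into MT-4 cells. Cultures were treated with an equal volume of a 1% DMSO solution of compound at several concentrations plus 10% fetal bovine serum, then incubated 5 days at 37 °C in CO2, in triplicate. After MTT, optical density gave the percent cytopathic effect reduction. EC50 was fitted to a median-effect equation.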

[4] = Aqueous solubility in 0.1% TFA after 30 mins by RP-HPLC analysis; type: physicochemical; details: 0.1% TFA in water
[5] = tested on: Human immunodeficiency virus 1; test: Antiviral activity against HIV1 3B infected in human MT4 cells assessed as inhibition of virus-induced cytopathic effect after 5 days by MTT assay in presence of 50% human serum; type: functional, organism-based; details: Human immunodeficiency virus 1, 3B, MT4, 120 h
In short: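 MT-4 cells were infected with wild-type HIV-1 (IIIB or pNL4-3) in the presence of 50% human serum. Compound was added at several concentrations from a 1% DMSO solution, and cells were incubated 5 days at 37 °C in triplicate. Cytopathic effect reduction was read by MTT optical density, and EC50 was derived from a median-effect equation fit.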

[6] = tested on: Human immunodeficiency virus 1; test: Antiviral activity against HIV1 3B infected in human MT4 cells assessed as inhibition of virus-induced cytopathic effect after 5 days by MTT assay; type: functional, organism-based; details: Human immunodeficiency virus 1, 3B, MT4, 120 h; in short: as §1
[7] = tested on: Human immunodeficiency virus 1; test: Antiviral activity against HIV1 pNL4-3 infected in human MT4 cells assessed as inhibition of virus-induced cytopathic effect after 5 days by MTT assay; type: functional, organism-based; details: Human immunodeficiency virus 1, pNL4-3, MT4, 120 h; in short: as §1
[8] = tested on: Human immunodeficiency virus 1; test: Antiviral activity against indinavir-resistant HIV1 harboring L10R/M46I/L63P/V82T/I84V mutant protease infected in human MT4 cells assessed as inhibition of virus-induced cytopathic effect after 5 days by MTT assay; type: functional, organism-based; details: Human immunodeficiency virus 1, MT4, 120 h
In short: (§2)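 MT-4 cells inoculated with HIV-1 wild-type pNL4-3 or indinavir-resistant IND-R, then given an equal volume of compound in 1% DMSO at several concentrations with 10% fetal bovine serum. Incubated 5 days at 37 °C in CO2, in triplicate. MTT read-out by optical density gave percent cytopathic-effect reduction; EC50 was fitted to a median-effect equation.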

[9] = tested on: Human immunodeficiency virus 1; test: Fold resistance, ratio of EC50 for indinavir-resistant HIV1 harboring L10R/M46I/L63P/V82T/I84V mutant protease infected in human MT4 cells to EC50 for HIV1 pNL4-3 infected in human MT4 cells; type: functional; in short: as §2

Protease (Human immunodeficiency virus 1), sequence (Q9YQ12 as listed by the source): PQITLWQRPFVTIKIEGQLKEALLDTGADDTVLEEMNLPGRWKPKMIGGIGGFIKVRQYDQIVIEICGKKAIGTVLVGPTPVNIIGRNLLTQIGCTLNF

Compound	inhibition [1]	Ratio EC50 [2]	EC50 [3]	solubility at 0.5 h [4]	EC50 [5]	EC50 [6]	EC50 [7]	EC50 [8]	Ratio EC50 [9]
Cc1cccc(C)c1OCC(=O)N[C@@H](Cc1ccccc1)[C@@H](O)C[C@H](Cc1ccccc1)NC(=O)[C@H](C(C)C)N1CCCNC1=O [LOPINAVIR]	–	–	–	–	–	30 nM	16 nM	385 nM	24
C#CCNC(=O)[C@H]1N(C(=O)[C@@H](O)[C@H](Cc2ccccc2)NC(=O)c2cccc(O)c2C)CSC1(C)C	90%	–	–	–	–	110 nM	558 nM	1930 nM	3.5
Cc1ccccc1CNC(=O)[C@H]1N(C(=O)[C@@H](O)[C@H](Cc2ccccc2)NC(=O)COc2c(C)cc(N)cc2C)CSC1(C)C	98%	3	83 nM	2640 µg/mL (≈ 4.27 mM)	249 nM	–	103 nM	568 nM	5.5
Cc1c(O)cccc1C(=O)N[C@@H](Cc1ccccc1)[C@H](O)C(=O)N1CSC(C)(C)[C@H]1C(=O)NC1CCCC1	94%	–	–	–	–	125 nM	290 nM	2200 nM	7.6
Cc1c(O)cccc1C(=O)N[C@@H](Cc1ccccc1)[C@H](O)C(=O)N1CSC(C)(C)[C@H]1C(=O)NC/C=C\CO	94%	–	–	–	–	1200 nM	–	–	–
Cc1cccc(C)c1CNC(=O)[C@H]1N(C(=O)[C@@H](O)[C@H](Cc2ccccc2)NC(=O)COc2c(C)cc(N)cc2C)CSC1(C)C	99%	3.6	41 nM	1250 µg/mL (≈ 1.98 mM)	150 nM	–	122 nM	409 nM	3.4
Cc1cc(N)cc(C)c1OCC(=O)N[C@@H](Cc1ccccc1)[C@H](O)C(=O)N1CSC(C)(C)[C@H]1C(=O)N[C@H]1CCc2ccccc21	97%	7.5	32 nM	1710 µg/mL (≈ 2.71 mM)	241 nM	–	48 nM	416 nM	8.7
Cc1cc(N)cc(C)c1OCC(=O)N[C@@H](Cc1ccccc1)[C@H](O)C(=O)N1CSC(C)(C)[C@H]1C(=O)NC(C)(C)C	92%	4.5	132 nM	6020 µg/mL (≈ 10.5 mM)	601 nM	–	280 nM	2030 nM	7.3
C=CCNC(=O)[C@H]1N(C(=O)[C@@H](O)[C@H](Cc2ccccc2)NC(=O)c2cccc(O)c2C)CSC1(C)C	93%	–	–	–	–	123 nM	141 nM	173 nM	1.2
C=CCNC(=O)[C@H]1N(C(=O)[C@@H](O)[C@H](Cc2ccccc2)NC(=O)COc2c(C)cc(N)cc2C)CSC1(C)C	91%	4.3	66 nM	12800 µg/mL (≈ 23.1 mM)	284 nM	–	54 nM	470 nM	8.7
Cc1c(O)cccc1C(=O)N[C@@H](Cc1ccccc1)[C@H](O)C(=O)N1CSC(C)(C)[C@H]1C(=O)NC1CCCCC1	86%	–	–	–	–	207 nM	240 nM	1730 nM	7.2
Cc1cc(N)cc(C)c1OCC(=O)N[C@@H](Cc1ccccc1)[C@H](O)C(=O)N1CSC(C)(C)[C@H]1C(=O)N[C@H]1c2ccccc2C[C@H]1O	–	4.2	357 nM	3740 µg/mL (≈ 5.78 mM)	1500 nM	–	450 nM	1420 nM	3.2

More lines, main results first:

inhibition [1]	Compound	Ratio EC50 [2]	EC50 [3]	solubility at 0.5 h [4]	EC50 [5]	EC50 [6]	EC50 [7]	EC50 [8]	Ratio EC50 [9]
95%	Cc1cc(N)cc(C)c1OCC(=O)N[C@@H](Cc1ccccc1)[C@H](O)C(=O)N1CSC(C)(C)[C@H]1C(=O)NCc1c(Cl)cccc1Cl	4.1	158 nM	1180 µg/mL (≈ 1.75 mM)	648 nM	–	–	–	–
65%	Cc1c(O)cccc1C(=O)N[C@@H](Cc1ccccc1)[C@H](O)C(=O)N1CSC(C)(C)[C@H]1C(=O)NC1CCC1	–	–	–	–	119 nM	–	–	–
92%	Cc1c(O)cccc1C(=O)N[C@@H](Cc1ccccc1)[C@H](O)C(=O)N1CSC(C)(C)[C@H]1C(=O)N[C@H]1c2ccccc2C[C@H]1O	–	–	–	–	100 nM	–	–	–
76%	Cc1c(O)cccc1C(=O)N[C@@H](Cc1ccccc1)[C@H](O)C(=O)N1CSC(C)(C)[C@H]1C(=O)NC1CCCCCC1	–	–	–	–	332 nM	–	–	–
91%	Cc1cccc(C)c1OCC(=O)N[C@@H](Cc1ccccc1)[C@H](O)C(=O)N1CSC(C)(C)[C@H]1C(=O)NC(C)(C)C	–	1290 nM	–	4500 nM	–	–	–	–
91%	Cc1c(O)cccc1C(=O)N[C@@H](Cc1ccccc1)[C@H](O)C(=O)N1CSC(C)(C)[C@H]1C(=O)N[C@@H]1CCc2ccccc21	–	–	–	–	353 nM	–	–	–
88%	CCCNC(=O)[C@H]1N(C(=O)[C@@H](O)[C@H](Cc2ccccc2)NC(=O)c2cccc(O)c2C)CSC1(C)C	–	–	–	–	91 nM	–	–	–
97%	Cc1c(O)cccc1C(=O)N[C@@H](Cc1ccccc1)[C@H](O)C(=O)N1CSC(C)(C)[C@H]1C(=O)N[C@H]1CCc2ccccc21	–	–	–	–	73 nM	–	–	–
66%	Cc1c(O)cccc1C(=O)N[C@@H](Cc1ccccc1)[C@H](O)C(=O)N1CSC(C)(C)[C@H]1C(=O)N[C@@H]1c2ccccc2C[C@@H]1O	–	–	–	–	550 nM	–	–	–
85%	Cc1ccccc1CNC(=O)[C@H]1N(C(=O)[C@@H](O)[C@H](Cc2ccccc2)NC(=O)COc2c(C)cc(N(C)C)cc2C)CSC1(C)C	5.1	758 nM	3830 µg/mL (≈ 5.92 mM)	3900 nM	–	–	–	–
85%	CNc1cc(C)c(OCC(=O)N[C@@H](Cc2ccccc2)[C@H](O)C(=O)N2CSC(C)(C)[C@H]2C(=O)NCc2ccccc2C)c(C)c1	2.9	191 nM	2990 µg/mL (≈ 4.72 mM)	560 nM	–	–	–	–
52%	Cc1c(O)cccc1C(=O)N[C@@H](Cc1ccccc1)[C@H](O)C(=O)N1CSC(C)(C)[C@H]1C(=O)N[C@H](C)c1ccccc1	–	–	–	–	617 nM	–	–	–
64%	CCNC(=O)[C@H]1N(C(=O)[C@@H](O)[C@H](Cc2ccccc2)NC(=O)c2cccc(O)c2C)CSC1(C)C	–	–	–	–	182 nM	–	–	–
91%	Cc1cc(N)cc(C)c1OCC(=O)N[C@@H](Cc1ccccc1)[C@H](O)C(=O)N1CSC(C)(C)[C@H]1C(=O)NC/C=C\CO	2.3	184 nM	9320 µg/mL (≈ 15.9 mM)	433 nM	–	–	–	–
